Assay [1] concerns Trichophyton benhamiae. As to the kind of experiment: Antifungal activity against Trichophyton mentagrophytes. It is filed as functional, trychophyton mentagrophytes. The method in brief: (§1)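 Agar dilution MIC. Twofold serial drug dilutions in yeast nitrogen base medium with 1% dextrose, 0.15% asparagine and 1.5% agar. Agar surfaces inoculated using a Steers multiple inocula replicator, then incubated at 35 °C for 24-48 h. MIC was recorded as the lowest concentration inhibiting visible growth. Amphotericin B, miconazole and nystatin served as controls.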

For assay [2], the system named is Kluyveromyces marxianus. Kind of assay: Antifungal activity against Candida pseudotropicalis. Format: functional. The method in brief: as §1
Assay [3] has as its system Candida parapsilosis. As to the kind of experiment: Antifungal activity against Candida parapsilosis. The following applies: Lodderomyces parapsilosis. Format: functional. In a few lines:
as §1

Assay [4] concerns Trichophyton rubrum. Kind of assay: Antifungal activity against Trichophyton rubrum. It is filed as functional. The method in brief:
as §1

Assay [5] deals with Candida tropicalis. Kind of assay: Antifungal activity against Candida tropicalis. It is filed as functional. The method in brief:
as §1

Assay [6] concerns Aspergillus niger. As to the kind of experiment: Antifungal activity against Aspergillus niger; Range is 16-32. It is filed as functional. The method in brief: as §1
In assay [7] the test system is Candida albicans. Kind of assay: Antifungal activity against Candida albicans. It is filed as functional. The method in brief:
as §1

The test system of assay [8] is Mucor fragilis. Kind of assay: Antifungal activity against Mucor fragilis. Format: functional. The method in brief: as §1
The subject of assay [9] is Candida albicans. As to the kind of experiment: Antifungal activity against Candida stellatoidea. It is filed as functional. In a few lines:
as §1

Assay [10] deals with Diutina rugosa. As to the kind of experiment: Antifungal activity against Candida rugosa. Format: functional. In a few lines:
as §1

For assay [11], the system named is Candida albicans. Kind of assay: Antifungal activity against Candida albicans; Range is 8-16. Format: functional. In a few lines:
as §1

Assay [12] deals with Trichophyton rubrum. Kind of assay: Antifungal activity against Trichophyton rubrum; Range is 1-2. Format: functional. The method in brief:
as §1

The test system of assay [13] is Candida tropicalis. Kind of assay: Antifungal activity against Candida tropicalis; Range is 8-16. It is filed as functional. The method in brief:
as §1

The test system of assay [14] is Aspergillus niger. As to the kind of experiment: Antifungal activity against Aspergillus niger. It is filed as functional. The method in brief: as §1
In assay [15] the test system is Trichophyton rubrum. Kind of assay: Antifungal activity against Trichophyton rubrum; Range is 4-8. It is filed as functional. In a few lines:
as §1

Assay [16] relates to Aspergillus niger. As to the kind of experiment: Antifungal activity against Aspergillus niger; Range is 64-128. Format: functional. The method in brief: as §1
Assay [17] relates to Trichophyton rubrum. As to the kind of experiment: Antifungal activity against Trichophyton rubrum; Range is 2-4. Format: functional. In a few lines: as §1
The subject of assay [18] is Kluyveromyces marxianus. Kind of assay: Antifungal activity against Candida pseudotropicalis; Range is 8-16. Format: functional. The method in brief:
as §1

In assay [19] the test system is Aspergillus niger. Kind of assay: Antifungal activity against Aspergillus niger; Range is 32-64. It is filed as functional. In a few lines:
as §1

Data on 14 molecules can be found in ChEMBL document CHEMBL1124369, “Pyrido[3,4-e]-1,2,4-triazines and related heterocycles as potential antifungal agents” (1989).

Converted amounts (≈) assume the structure as drawn.

`c1cnc2nncnc2c1`: the MIC worked out at 32 mg/L (≈ 242 µM) in [1]; 32 mg/L (≈ 242 µM) in assay [2]; 32 mg/L (≈ 242 µM) in assay [3]; 32 mg/L (≈ 242 µM) in assay [4]; 64 mg/L (≈ 484 µM) in assay [5]; 16 mg/L (≈ 121 µM) in [6]. Moreover, the MIC in assay [7] stood at 64 mg/L (≈ 484 µM).
Regarding `c1cc2nnc(C3CCC3)nc2cn1`, the MIC is 16 mg/L (≈ 85.9 µM) in assay [2]; 32 mg/L (≈ 172 µM) in assay [5]; 16 mg/L (≈ 85.9 µM) in assay [6]; 16 mg/L (≈ 85.9 µM) in assay [8]; 32 mg/L (≈ 172 µM) in assay [9]; 32 mg/L (≈ 172 µM) in assay [10]. The same molecule returned an MIC in assay [11] of 8 mg/L (≈ 43 µM).
As to `Fc1cccc(-c2nnc3ccncc3n2)c1`, the MIC in [1] is 4 mg/L (≈ 17.7 µM); in assay [2], 8 mg/L (≈ 35.4 µM); in assay [12], 1 mg/L (≈ 4.42 µM); in assay [3], 16 mg/L (≈ 70.7 µM); in assay [6] it was 16 mg/L (≈ 70.7 µM); in assay [8] it was 16 mg/L (≈ 70.7 µM). In addition, the MIC in [9] is 32 mg/L (≈ 141 µM); in [10], 16 mg/L (≈ 70.7 µM); in assay [13], 8 mg/L (≈ 35.4 µM); in [7] it was 16 mg/L (≈ 70.7 µM).
Regarding `Cc1cc2nnc(-c3ccc(F)cc3)nc2c(C)n1`, the MIC in assay [1] is 64 mg/L (≈ 252 µM); in [2], 128 mg/L (≈ 503 µM); in [4] it was 64 mg/L (≈ 252 µM); in assay [5], 128 mg/L (≈ 503 µM); in assay [8], 64 mg/L (≈ 252 µM); in assay [9] it was more than 128 mg/L. In addition, the MIC in [10] was more than 128 mg/L; in [7] it was 128 mg/L (≈ 503 µM); in assay [14], 128 mg/L (≈ 503 µM).
Consider `Cc1nnc2ccncc2n1`, for which the MIC in assay [1] was determined as 16 mg/L (≈ 109 µM); in [2] it was 8 mg/L (≈ 54.7 µM); in assay [3], 16 mg/L (≈ 109 µM); in [5] it was 8 mg/L (≈ 54.7 µM); in assay [15] it was 4 mg/L (≈ 27.4 µM); in assay [6] it was 16 mg/L (≈ 109 µM). The MIC in assay [8] was 16 mg/L (≈ 109 µM); in assay [9], 32 mg/L (≈ 219 µM); in assay [10], 16 mg/L (≈ 109 µM); in assay [11], 8 mg/L (≈ 54.7 µM).
`Cc1nc(C)c2nc(-c3ccc(F)cc3)nnc2c1N`: the MIC in [1] is 128 mg/L (≈ 475 µM); in assay [3], more than 128 mg/L; in assay [4], 128 mg/L (≈ 475 µM); in assay [5], more than 128 mg/L; in assay [8], 128 mg/L (≈ 475 µM); in assay [9] it was more than 128 mg/L. Further, the MIC in assay [10], in assay [7] and in [14] was more than 128 mg/L throughout.
As to `c1ccc2c3c(cnc2c1)NC1(CCCCC1)N=N3`, the MIC in assay [1] amounted to 64 mg/L (≈ 254 µM); in [2] it was 128 mg/L (≈ 507 µM); in [3], 128 mg/L (≈ 507 µM); in assay [4], 64 mg/L (≈ 254 µM); in assay [5], 128 mg/L (≈ 507 µM); in assay [7] it was 128 mg/L (≈ 507 µM). The molecule also gave an MIC in [14] of 128 mg/L (≈ 507 µM).
As to `c1ccc(-c2ccc(-c3nnc4ccncc4n3)cc2)cc1`, the MIC in assay [2] is 128 mg/L (≈ 450 µM); in assay [5] it was 128 mg/L (≈ 450 µM); in [16], 64 mg/L (≈ 225 µM); in [8] it was 128 mg/L (≈ 450 µM); in assay [9], more than 128 mg/L; in [10], more than 128 mg/L. Moreover, in assay [7], it took 128 mg/L (≈ 450 µM) to inhibit growth (MIC).
Turning to `Cc1nnc2c(cnc3ccccc32)n1`, the MIC in [1] was 32 mg/L (≈ 163 µM); in [2], 32 mg/L (≈ 163 µM); in assay [3], 32 mg/L (≈ 163 µM); in assay [4], 32 mg/L (≈ 163 µM); in assay [5], 32 mg/L (≈ 163 µM); in assay [6] it was 16 mg/L (≈ 81.5 µM). The same molecule returned an MIC in [7] of 32 mg/L (≈ 163 µM).
As for `c1cc2nnc(C3CC3)nc2cn1`, the MIC in [2] is 16 mg/L (≈ 92.9 µM); in [5], 32 mg/L (≈ 186 µM); in assay [8], 16 mg/L (≈ 92.9 µM); in assay [9], 64 mg/L (≈ 372 µM); in assay [10], 64 mg/L (≈ 372 µM); in assay [7], 16 mg/L (≈ 92.9 µM). In addition, it took 32 mg/L (≈ 186 µM) to inhibit growth in assay [14] (MIC).
With `c1ccc(-c2nnc3ccncc3n2)cc1`, the MIC in assay [1] is 8 mg/L (≈ 38.4 µM); in assay [3] it was 16 mg/L (≈ 76.8 µM); in assay [6], 16 mg/L (≈ 76.8 µM); in [8], more than 128 mg/L; in assay [17], 2 mg/L (≈ 9.61 µM); in assay [9], 16 mg/L (≈ 76.8 µM). Further, the minimum inhibitory concentration (MIC) was 32 mg/L (≈ 154 µM) in [10], 8 mg/L (≈ 38.4 µM) in assay [13], 16 mg/L (≈ 76.8 µM) in assay [7] and 8 mg/L (≈ 38.4 µM) in [18].
`c1cnc(-c2nnc3ccncc3n2)cn1`: the MIC was found to be 32 mg/L (≈ 152 µM) in assay [2]; 64 mg/L (≈ 304 µM) in assay [5]; 64 mg/L (≈ 304 µM) in assay [8]; 64 mg/L (≈ 304 µM) in assay [9]; 64 mg/L (≈ 304 µM) in assay [10]; 32 mg/L (≈ 152 µM) in [19]. This molecule came in with a minimum inhibitory concentration (MIC) in [7] of 64 mg/L (≈ 304 µM).
As to `c1ccc(OCc2nnc3ccncc3n2)cc1`, the MIC came to 16 mg/L (≈ 67.2 µM) in [5]; 16 mg/L (≈ 67.2 µM) in [6]; 4 mg/L (≈ 16.8 µM) in assay [8]; 16 mg/L (≈ 67.2 µM) in [9]; 8 mg/L (≈ 33.6 µM) in assay [10]; 8 mg/L (≈ 33.6 µM) in assay [11]. In assay [18], this molecule registered an MIC of 8 mg/L (≈ 33.6 µM).
For `c1cc2nnc(C3CCCC3)nc2cn1`, the MIC in assay [2] amounted to 16 mg/L (≈ 79.9 µM); in assay [5], 64 mg/L (≈ 320 µM); in assay [6], 16 mg/L (≈ 79.9 µM); in [8], 4 mg/L (≈ 20 µM); in assay [9], 32 mg/L (≈ 160 µM); in assay [10] it was 16 mg/L (≈ 79.9 µM). In assay [11], this molecule showed an MIC of 8 mg/L (≈ 40 µM).

As a reminder, the MIC is the lowest concentration found to suppress growth. A higher MIC goes with a need for much substance.
